The pIC50 is −log10 of the IC50, conventionally taken in molar units. Lower therefore signals a large IC50.

Structures are written as SMILES. pIC50: −log10 of the molar value. Calls of active or inactive are those of the source. No cut-off for these calls is given here. Bounds are passed on as bounds.

Experiment [1] relates to SW-620. Briefly: Cytotoxicity against human SW620 cells assessed as reduction in cell viability up to 30 uM after 68 hrs by MTT assay. It is filed as functional, cell-based. On the technique in general: Formazan colour is commonly taken as a measure of viable cells.
The test system of experiment [2] is NCI-H460. Briefly: Cytotoxicity against human NCI-H460 cells assessed as reduction in cell viability up to 30 uM after 68 hrs by MTT assay. It is filed as functional, cell-based.
In experiment [3] the test system is Escherichia coli. Briefly: Growth inhibition of Escherichia coli ATCC 25922 after 24 by broth micro-dilution method. In kind it is functional. On the technique in general: Broth dilution looks for growth in wells or tubes with falling amounts of substance.
Experiment [4] can be described thus: Metal chelating activity of the compound assessed as fluorescence recovery of calcein-Fe3 complex formation up to 40 uM measured after overnight incubation by CAFe based fluorescence spectrophotometry. A digest of the protocol:
(§1)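 Competition assay between the test chelator and a calcein–Fe(III) complex. Calcein is a fluorescent chelator with high Fe(III) affinity, and Fe(III) coordination quenches its fluorescence stoichiometrically. Relative Fe(III) affinity is inferred from the competing equilibrium, read as change in calcein fluorescence.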

In experiment [5] the test system is Staphylococcus aureus. Briefly: Growth inhibition of Staphylococcus aureus ATCC 25923 after 24 by broth micro-dilution method. In kind it is functional.
In experiment [6] the test system is KB 3-1. The experiment can be described thus: Cytotoxicity against human KB-3-1 cells assessed as reduction in cell viability up to 30 uM after 68 hrs by MTT assay. In kind it is functional, cell-based.
Experiment [7] can be described thus: Metal chelating activity of the compound assessed as fluorescence recovery of calcein-Fe3 complex formation up to 10 uM measured after overnight incubation by CAFe based fluorescence spectrophotometry. The method in brief: as §1
Experiment [8] deals with Candida albicans. Briefly: Growth inhibition of Candida albicans ATCC 90028 after 48 by broth micro-dilution method. In kind it is functional.
For experiment [9], the system named is Pseudomonas aeruginosa. Briefly: Growth inhibition of Pseudomonas aeruginosa ATCC 27853 after 24 by broth micro-dilution method. It is filed as functional.

In the case of `CC(=O)N[C@@H](CCCN(O)C(=O)/C=C(\C)CCO)C(=O)OCC/C(C)=C/C(=O)N(O)CCC[C@@H]1NC(=O)[C@H](CCCN(O)C(=O)/C=C(\C)CCO)NC1=O`, the result in experiment [1], in experiment [2] and in experiment [6] was inactive. Moreover, the pIC50 in [3], in [5], in [8] and in [9] was less than 4.52 in each case. Besides, the result in experiment [4] and in experiment [7] was Active.
In the case of `C/C(=C\C(=O)NCCC[C@@H]1NC(=O)[C@H](CCCNC(=O)/C=C(\C)CCO)NC1=O)CCO`, the outcome in [1], in [2] and in experiment [6] was inactive. The pIC50 in experiment [3], in [5], in experiment [8] and in experiment [9] was less than 4.52 in each case.
On to `C/C(=C\C(=O)NCCC[C@@H]1NC(=O)[C@H](CCCN(O)C(=O)/C=C(\C)CCO)NC1=O)CCO`, for which the result in [1], in experiment [2] and in [6] was inactive. The pIC50 in [3], in [5], in [8] and in experiment [9] was less than 4.52 each time.
Turning to `C/C(=C\C(=O)N(O)CCC[C@@H]1NC(=O)[C@H](CCCN(O)C(=O)/C=C(\C)CCO)NC1=O)CCO`, the outcome in experiment [1], in [2] and in [6] was inactive. For the same compound, the pIC50 in experiment [3], in [5], in [8] and in experiment [9] was less than 4.52 in each case. Besides, the result in experiment [4] and in [7] was Active.
As to `CC(=O)N[C@@H](CCCN(O)C(=O)/C=C(\C)CCO)C(=O)OCC/C(C)=C/C(=O)NCCC[C@@H]1NC(=O)[C@H](CCCN(O)C(=O)/C=C(\C)CCO)NC1=O`, the result in experiment [1], in [2] and in experiment [6] was inactive. In addition, the pIC50 in experiment [3], in [5], in experiment [8] and in [9] was less than 4.52 each time.
As to `CC(=O)N[C@@H](CCCN(O)C(=O)/C=C(\C)CCO)C(=O)OCC/C(C)=C/C(=O)NCCC[C@@H]1NC(=O)[C@H](CCCNC(=O)/C=C(\C)CCO)NC1=O`, the result in experiment [1], in [2] and in experiment [6] was inactive. For the same compound, the pIC50 in [3], in experiment [5], in experiment [8] and in [9] was less than 4.52 in each case.
As for `CC(=O)N[C@@H](CCCN(O)C(=O)/C=C(\C)CCO)C(=O)OCC/C(C)=C/C(=O)N(O)CCC[C@@H]1NC(=O)[C@H](CCCNC(=O)/C=C(\C)CCO)NC1=O`, the outcome in experiment [1], in experiment [2] and in [6] was inactive. Besides, the pIC50 in experiment [3], in experiment [5], in experiment [8] and in experiment [9] was less than 4.52 each time.

Values taken from ChEMBL document CHEMBL4052587, “Talarazines A-E: Noncytotoxic Iron(III) Chelators from an Australian Mud Dauber Wasp-Associated Fungus, Talaromyces sp. (CMB-W045)” (J Nat Prod, 2017).
